Reference: the M2OR odorant receptor database
Changes are numbered by the printed parent chain.

Assays:
Settings in all cases: stereoisomer not certain
O14A2 I133V = test system: T1, O14A2 I133V
T1 sequence (whole entry): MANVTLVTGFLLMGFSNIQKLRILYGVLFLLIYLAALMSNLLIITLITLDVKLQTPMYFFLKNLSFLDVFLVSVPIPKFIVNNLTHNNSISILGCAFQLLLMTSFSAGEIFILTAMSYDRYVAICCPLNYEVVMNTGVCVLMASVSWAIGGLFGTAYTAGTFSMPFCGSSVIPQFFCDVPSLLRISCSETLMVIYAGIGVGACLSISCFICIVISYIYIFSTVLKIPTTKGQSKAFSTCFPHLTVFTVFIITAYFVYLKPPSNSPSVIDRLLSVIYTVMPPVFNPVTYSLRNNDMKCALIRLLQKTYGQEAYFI
Summary of the method: (§1)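 Each entry records the cell line, G-protein, co-transfected protein and tags used. Methods varied with the source, often transient luciferase assays in mammalian cell lines. A receptor–molecule pair is called responsive (active) if the original authors judged its signal statistically different from baseline and non-responsive (inactive) otherwise.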

O14CZ = test system: T2, O14CZ
T2 sequence (whole entry): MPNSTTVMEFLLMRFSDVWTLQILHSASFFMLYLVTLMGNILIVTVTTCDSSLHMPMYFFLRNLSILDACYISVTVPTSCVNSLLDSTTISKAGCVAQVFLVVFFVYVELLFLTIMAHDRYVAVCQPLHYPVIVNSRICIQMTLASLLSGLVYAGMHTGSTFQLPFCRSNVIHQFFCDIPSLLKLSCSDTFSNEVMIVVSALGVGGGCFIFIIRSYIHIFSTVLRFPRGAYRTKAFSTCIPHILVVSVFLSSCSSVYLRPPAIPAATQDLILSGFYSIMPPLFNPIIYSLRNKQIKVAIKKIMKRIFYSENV
Summary of the method: as §1

O14I1 V36A D50N Y216C = test system: T3, O14I1 V36A D50N Y216C
T3 sequence (whole entry): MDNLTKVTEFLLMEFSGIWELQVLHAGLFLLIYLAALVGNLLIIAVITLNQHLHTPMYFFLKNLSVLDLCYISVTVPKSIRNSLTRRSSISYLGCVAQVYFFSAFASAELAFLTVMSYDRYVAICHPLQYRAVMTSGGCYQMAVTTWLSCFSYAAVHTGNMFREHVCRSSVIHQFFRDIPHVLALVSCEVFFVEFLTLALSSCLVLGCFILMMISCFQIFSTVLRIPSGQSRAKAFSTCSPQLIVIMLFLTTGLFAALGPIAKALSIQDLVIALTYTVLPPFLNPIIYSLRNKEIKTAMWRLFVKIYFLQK
Summary of the method: as §1

O14J1 N3Y = test system: T4, O14J1 N3Y
T4 sequence (whole entry): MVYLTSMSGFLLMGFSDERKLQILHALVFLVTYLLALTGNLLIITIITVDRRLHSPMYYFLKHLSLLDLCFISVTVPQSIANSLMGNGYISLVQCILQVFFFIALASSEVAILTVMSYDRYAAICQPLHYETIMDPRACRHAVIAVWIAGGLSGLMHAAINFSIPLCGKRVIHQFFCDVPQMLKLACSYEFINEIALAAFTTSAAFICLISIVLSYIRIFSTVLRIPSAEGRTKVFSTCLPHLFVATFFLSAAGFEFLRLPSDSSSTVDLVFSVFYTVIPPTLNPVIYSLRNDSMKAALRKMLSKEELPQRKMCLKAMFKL
Summary of the method: as §1

O14K1 D119Y = test system: T5, O14K1 D119Y
T5 sequence (whole entry): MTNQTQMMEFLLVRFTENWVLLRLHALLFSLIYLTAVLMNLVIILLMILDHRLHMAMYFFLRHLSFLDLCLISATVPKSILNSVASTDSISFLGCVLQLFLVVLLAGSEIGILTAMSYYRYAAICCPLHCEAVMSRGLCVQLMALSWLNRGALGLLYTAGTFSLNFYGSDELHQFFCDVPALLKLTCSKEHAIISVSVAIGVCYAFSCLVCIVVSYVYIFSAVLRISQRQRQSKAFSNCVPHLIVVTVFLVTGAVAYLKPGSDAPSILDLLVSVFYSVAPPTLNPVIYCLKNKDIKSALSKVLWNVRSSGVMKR
Summary of the method: as §1

O2A25 = test system: T6, O2A25
T6 sequence (whole entry): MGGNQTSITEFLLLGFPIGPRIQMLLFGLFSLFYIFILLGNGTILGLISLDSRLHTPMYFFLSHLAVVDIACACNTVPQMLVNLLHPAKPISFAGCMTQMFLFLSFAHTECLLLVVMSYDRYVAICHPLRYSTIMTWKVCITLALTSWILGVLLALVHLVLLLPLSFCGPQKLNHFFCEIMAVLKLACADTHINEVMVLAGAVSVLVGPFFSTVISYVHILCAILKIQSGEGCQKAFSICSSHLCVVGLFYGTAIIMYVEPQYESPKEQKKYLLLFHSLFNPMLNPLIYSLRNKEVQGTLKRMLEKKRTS
Summary of the method: as §1

O2AE1 = test system: T7, O2AE1
T7 sequence (whole entry): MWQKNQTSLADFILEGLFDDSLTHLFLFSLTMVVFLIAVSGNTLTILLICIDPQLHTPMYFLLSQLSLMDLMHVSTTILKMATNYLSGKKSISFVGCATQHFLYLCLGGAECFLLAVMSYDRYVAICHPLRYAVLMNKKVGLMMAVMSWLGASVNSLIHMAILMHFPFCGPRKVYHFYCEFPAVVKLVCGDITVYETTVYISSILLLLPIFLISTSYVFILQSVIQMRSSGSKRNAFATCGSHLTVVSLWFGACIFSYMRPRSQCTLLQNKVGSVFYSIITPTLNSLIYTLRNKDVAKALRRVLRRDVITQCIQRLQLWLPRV
Summary of the method: as §1

O2AJ1 = test system: T8, O2AJ1
T8 sequence (whole entry): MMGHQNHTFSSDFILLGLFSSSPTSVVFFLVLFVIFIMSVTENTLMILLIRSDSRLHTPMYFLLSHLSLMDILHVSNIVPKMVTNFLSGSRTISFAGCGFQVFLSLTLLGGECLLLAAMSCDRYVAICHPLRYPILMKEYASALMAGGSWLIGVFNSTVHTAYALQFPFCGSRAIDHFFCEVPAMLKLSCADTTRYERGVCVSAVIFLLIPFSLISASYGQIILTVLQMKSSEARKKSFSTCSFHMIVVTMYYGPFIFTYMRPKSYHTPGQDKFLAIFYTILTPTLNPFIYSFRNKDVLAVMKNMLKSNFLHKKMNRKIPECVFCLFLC
Summary of the method: as §1

O2AK2 S99N = test system: T9, O2AK2 S99N
T9 sequence (whole entry): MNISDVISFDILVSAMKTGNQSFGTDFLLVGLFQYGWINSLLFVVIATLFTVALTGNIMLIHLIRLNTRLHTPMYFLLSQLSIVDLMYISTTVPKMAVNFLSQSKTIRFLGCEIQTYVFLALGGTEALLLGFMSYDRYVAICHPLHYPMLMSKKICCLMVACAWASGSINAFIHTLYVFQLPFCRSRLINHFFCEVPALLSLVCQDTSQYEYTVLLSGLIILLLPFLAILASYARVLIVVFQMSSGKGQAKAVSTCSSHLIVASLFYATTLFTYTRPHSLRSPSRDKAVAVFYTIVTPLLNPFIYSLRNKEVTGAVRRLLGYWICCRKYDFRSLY
Summary of the method: as §1

O2T11 = test system: T10, O2T11
T10 sequence (whole entry): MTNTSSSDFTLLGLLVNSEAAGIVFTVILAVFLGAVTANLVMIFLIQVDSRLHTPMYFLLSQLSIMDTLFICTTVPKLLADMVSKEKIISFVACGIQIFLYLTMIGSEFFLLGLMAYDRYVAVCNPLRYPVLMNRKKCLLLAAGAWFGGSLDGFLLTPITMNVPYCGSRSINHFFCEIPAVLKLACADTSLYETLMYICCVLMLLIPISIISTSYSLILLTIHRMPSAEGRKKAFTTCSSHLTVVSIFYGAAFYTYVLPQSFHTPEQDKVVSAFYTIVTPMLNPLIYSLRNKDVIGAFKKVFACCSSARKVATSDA
Summary of the method: as §1

O2T27 L36V V134D = test system: T11, O2T27 L36V V134D
T11 sequence (whole entry): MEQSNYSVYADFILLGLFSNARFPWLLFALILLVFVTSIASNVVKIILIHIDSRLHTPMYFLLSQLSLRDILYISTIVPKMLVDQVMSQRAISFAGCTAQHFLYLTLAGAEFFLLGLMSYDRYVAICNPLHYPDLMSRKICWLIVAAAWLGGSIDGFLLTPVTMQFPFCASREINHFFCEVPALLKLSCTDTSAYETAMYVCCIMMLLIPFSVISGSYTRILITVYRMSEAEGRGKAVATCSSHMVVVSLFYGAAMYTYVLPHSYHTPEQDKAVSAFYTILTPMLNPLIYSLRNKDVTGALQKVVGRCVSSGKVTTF
Summary of the method: as §1

O2T29 Q24R = test system: T12, O2T29 Q24R
T12 sequence (whole entry): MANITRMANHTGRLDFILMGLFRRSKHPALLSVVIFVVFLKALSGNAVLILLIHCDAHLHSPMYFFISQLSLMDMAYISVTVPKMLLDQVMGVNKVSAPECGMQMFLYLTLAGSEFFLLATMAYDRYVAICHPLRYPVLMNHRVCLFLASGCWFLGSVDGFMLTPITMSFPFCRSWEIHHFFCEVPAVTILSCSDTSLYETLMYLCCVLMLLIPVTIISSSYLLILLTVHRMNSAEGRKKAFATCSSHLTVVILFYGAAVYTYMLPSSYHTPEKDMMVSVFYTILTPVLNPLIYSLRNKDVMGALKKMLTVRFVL
Summary of the method: as §1

O2T33 A169V = test system: T13, O2T33 A169V
T13 sequence (whole entry): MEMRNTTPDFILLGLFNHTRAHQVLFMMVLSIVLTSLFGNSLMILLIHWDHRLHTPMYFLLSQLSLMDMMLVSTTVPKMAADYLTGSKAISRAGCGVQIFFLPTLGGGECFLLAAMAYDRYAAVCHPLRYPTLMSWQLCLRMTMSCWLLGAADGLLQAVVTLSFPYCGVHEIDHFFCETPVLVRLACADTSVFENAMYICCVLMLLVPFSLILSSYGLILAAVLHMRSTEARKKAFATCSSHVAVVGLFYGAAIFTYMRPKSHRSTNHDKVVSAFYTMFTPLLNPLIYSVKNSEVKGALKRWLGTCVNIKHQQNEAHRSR
Summary of the method: as §1

O2T33 G297E I309L = test system: T14, O2T33 G297E I309L
T14 sequence (whole entry): T13 sequence (whole entry) with V169A, G297E, I309L
Summary of the method: as §1

O2T34 Q6P R267P = test system: T15, O2T34 Q6P R267P
T15 sequence (whole entry): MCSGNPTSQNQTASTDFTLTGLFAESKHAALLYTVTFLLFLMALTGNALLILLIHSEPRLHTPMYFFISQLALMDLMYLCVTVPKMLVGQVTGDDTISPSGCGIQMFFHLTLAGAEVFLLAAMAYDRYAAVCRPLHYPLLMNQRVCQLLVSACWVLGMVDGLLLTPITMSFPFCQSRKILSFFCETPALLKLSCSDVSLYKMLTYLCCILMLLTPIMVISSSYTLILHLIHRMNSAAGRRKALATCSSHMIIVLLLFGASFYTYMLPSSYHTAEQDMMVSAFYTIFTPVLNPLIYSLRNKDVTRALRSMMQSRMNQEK
Summary of the method: as §1

O2T34 R267P = test system: T16, O2T34 R267P
T16 sequence (whole entry): T15 sequence (whole entry) with P6Q
Summary of the method: as §1

O4A47 = test system: T17, O4A47
T17 sequence (whole entry): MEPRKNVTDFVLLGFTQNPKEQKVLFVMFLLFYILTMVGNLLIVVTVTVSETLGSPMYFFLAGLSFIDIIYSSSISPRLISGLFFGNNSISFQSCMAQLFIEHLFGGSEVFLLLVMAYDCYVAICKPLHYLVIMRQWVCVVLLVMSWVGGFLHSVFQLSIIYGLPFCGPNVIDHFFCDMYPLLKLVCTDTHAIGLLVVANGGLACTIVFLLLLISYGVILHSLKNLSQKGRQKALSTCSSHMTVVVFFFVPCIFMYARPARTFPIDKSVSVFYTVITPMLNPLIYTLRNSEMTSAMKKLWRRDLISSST
Summary of the method: as §1

O4C46 S240F C252Y K288R = test system: O4C46 S240F C252Y K288R
Summary of the method: as §1

O4F15 A272T = test system: T18, O4F15 A272T
T18 sequence (whole entry): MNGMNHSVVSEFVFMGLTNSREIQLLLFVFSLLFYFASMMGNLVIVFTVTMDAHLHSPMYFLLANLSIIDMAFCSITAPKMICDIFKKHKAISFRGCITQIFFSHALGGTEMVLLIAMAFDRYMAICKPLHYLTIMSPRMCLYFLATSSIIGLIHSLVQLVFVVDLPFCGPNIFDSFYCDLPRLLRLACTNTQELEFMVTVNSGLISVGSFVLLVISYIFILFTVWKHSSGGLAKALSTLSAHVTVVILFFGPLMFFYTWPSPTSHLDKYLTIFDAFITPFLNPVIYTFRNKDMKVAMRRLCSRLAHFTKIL
Summary of the method: as §1

O1440 = test system: T19, O1440
T19 sequence (whole entry): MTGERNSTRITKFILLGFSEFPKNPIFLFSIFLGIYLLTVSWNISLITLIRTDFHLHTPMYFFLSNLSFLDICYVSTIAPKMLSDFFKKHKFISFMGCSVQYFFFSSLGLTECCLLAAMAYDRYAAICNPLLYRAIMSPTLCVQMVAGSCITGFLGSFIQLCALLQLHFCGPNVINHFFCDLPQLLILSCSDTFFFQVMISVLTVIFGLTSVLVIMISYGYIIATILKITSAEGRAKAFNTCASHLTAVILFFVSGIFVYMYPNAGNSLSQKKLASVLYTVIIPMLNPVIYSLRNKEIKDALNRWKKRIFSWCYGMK
Summary of the method: as §1

Measured: odorant receptor agonist call

CC1=C(O)C(=O)C(C)O1 (centres undefined)
not listed: O1440
inactive: all other assays above

CCCCCCCC(=O)CCCCCCC
inactive: O1440

CC1CC=CCCCCCCCCCC(=O)C1 (centres undefined)
active: O1440

Cc1cnc(C)c(C)n1
not listed: O1440
inactive: all other assays above

CC(=O)c1c(C)c([N+](=O)[O-])c(C(C)(C)C)c([N+](=O)[O-])c1C
active: O1440

O=C1CCCCCCCCCCCCCC1
active: O1440

O=C1CCCCCCCCC1
inactive: O1440

OC1CCCCCCCCCCCCCC1
active: O1440

CCCCCCCCCCCCCC(C)=O
active: O1440

CC1=C(O)C(=O)OC1C (centres undefined)
not listed: O1440
inactive: all other assays above

O=C1CCCCCCCCCC1
inactive: O1440

CC1=NC(C)C(C)S1 (centres undefined)
not listed: O1440
inactive: all other assays above
